# Laboratory results from ChEMBL document CHEMBL2010803, “Novel NSAID 1-acyl-4-cycloalkyl/arylsemicarbazides and 1-acyl-5-benzyloxy/hydroxy carbamoylcarbazides as potential anticancer agents and antioxidants” (Eur J Med Chem, 2012).
# The source made the active and inactive calls. The rule behind the calls is not given here.
# How the values were obtained:
# [1] = system: Vesicular stomatitis virus; test: Antiviral activity against Vesicular stomatitis virus infected in human cervix carcinoma cells assessed as inhibition of virus-induced cytopathic effect at 0.32 to 100 uM; type: functional, organism-based
# Procedure, shortened: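 Confluent human cervix carcinoma (HeLa) cultures received 100 CCID50 of VSV together with the compound at 100, 40, 8, 1.6 or 0.32 μM. Cytopathicity was read at the point of full CPE in infected, untreated control wells.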
# [2] = system: Vesicular stomatitis virus; test: Antiviral activity against VSV infected in human lung fibroblast assessed as inhibition of virus-induced cytopathic effect at 0.32 to 100 uM; type: functional, organism-based
# L1210 = test: Cytostatic activity against mouse L1210 cells after 2 days by coulter counter analysis; type: functional, cell-based; details: L1210, 48 h
# Procedure, shortened: (§1)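 300,000–500,000 cells/ml mixed 1:1 with compound dilutions and incubated at 37 °C for 2 days (L1210) or 3 days (CEM, HeLa). Cell number counted with a Coulter counter; HeLa trypsinized before counting.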
# Human respirovirus 3 = test: Antiviral activity against Parainfluenza virus 3 infected in african green monkey Vero cells assessed as inhibition of virus-induced cytopathic effect at 0.32 to 100 uM; type: functional, organism-based
# Procedure, shortened: (§2)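 Confluent cell cultures were infected with 100 CCID50 of virus in the presence of test compound at 100, 40, 8, 1.6 and 0.32 μM. Cytopathic effect was scored once it was complete in untreated infected controls.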
# Human alphaherpesvirus 1 = test: Antiviral activity against HSV1 KOS infected in human lung fibroblast assessed as inhibition of virus-induced cytopathic effect at 0.32 to 100 uM; type: functional, organism-based; procedure, shortened: as §2
# Influenza A virus [3] = test: Antiviral activity against Influenza A virus H3N2 infected in MDCK cells assessed as inhibition of virus-induced cytopathic effect at 0.32 to 100 uM; type: functional, organism-based
# Procedure, shortened: (§3)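 Confluent MDCK monolayers were infected in the presence of the compound at 100, 40, 8, 1.6 and 0.32 μM. Viral cytopathicity was scored once it was complete in untreated infected control cultures.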
# Human alphaherpesvirus 2 = test: Antiviral activity against HSV2 G infected in human lung fibroblast assessed as inhibition of virus-induced cytopathic effect at 0.32 to 100 uM; type: functional, organism-based; details: strain G; procedure, shortened: as §2
# HeLa = test: Cytostatic activity against human HeLa cells after 3 days by coulter counter analysis; type: functional, cell-based; details: 72 h; procedure, shortened: as §1
# CCRF-CEM = test: Cytostatic activity against human CEM cells after 3 days by coulter counter analysis; type: functional, cell-based; details: 72 h; procedure, shortened: as §1
# [4] = system: Human immunodeficiency virus 2; test: Antiviral activity against HIV2 ROD infected in human CEM cells assessed as inhibition of virus-induced CEM giant cell formation at 0.32 to 100 uM after 4 days; type: functional, organism-based; details: ISOLATE ROD, CCRF-CEM
# Procedure, shortened: (§4)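 CEM cells (~3 × 10^5 cells/cm³) exposed to 100 CCID50/ml of virus and seeded into wells holding compound dilutions. Incubated 4 days at 37 °C, then giant cell formation examined microscopically.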
# MCF7 = test: Cytostatic activity against human MCF7 cells after 72 hrs by MTT assay; type: functional, cell-based; details: MCF7, 72 h
# Procedure, shortened: (§5)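 Monolayers in DMEM with 10% FBS, 2 mM L-glutamine and penicillin/streptomycin, 37 °C, 5% CO2. Seeded at 1–3 × 10^4 cells/ml, then compound added in tenfold dilutions (10⁻⁸–10⁻⁴ M) for 72 h. MTT read at 570 nm; percent growth taken against time-zero and untreated controls. IC50 by linear regression; quadruplicate, at least two experiments.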
# [5] = system: Mammalian orthoreovirus 1; test: Antiviral activity against Reovirus-1 infected in african green monkey Vero cells assessed as inhibition of virus-induced cytopathic effect at 0.32 to 100 uM; type: functional, organism-based; procedure, shortened: as §2
# Sindbis virus = test: Antiviral activity against Sindbis virus infected in african green monkey Vero cells assessed as inhibition of virus-induced cytopathic effect at 0.32 to 100 uM; type: functional, organism-based; procedure, shortened: as §2
# Coxsackievirus B4 [6] = test: Antiviral activity against Coxsackievirus B4 infected in human cervix carcinoma cells assessed as inhibition of virus-induced cytopathic effect at 0.32 to 100 uM; type: functional, organism-based; procedure, shortened: as §2
# HCT-116 = test: Cytostatic activity against human HCT116 cells after 72 hrs by MTT assay; type: functional, cell-based; details: HCT-116, 72 h; procedure, shortened: as §5
# Feline coronavirus = test: Antiviral activity against Feline coronavirus infected in feline CRFK cells assessed as inhibition of virus-induced cytopathic effect at 0.32 to 100 uM; type: functional, organism-based; procedure, shortened: as §2
# [7] = system: Respiratory syncytial virus; test: Antiviral activity against RSV infected in human cervix carcinoma cells assessed as inhibition of virus-induced cytopathic effect at 0.32 to 100 uM; type: functional, organism-based; procedure, shortened: as §2
# [8] = Antioxidant activity assessed as inhibition of AAPH-induced linoleic acid lipid peroxidation by measuring conjugated diene hydroperoxide level; type: functional; set-up: concentration or dose not given beside the values
# Procedure, shortened: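 Linoleic acid sodium salt (10 μL of 16 mM) in 0.05 M phosphate buffer pH 7.4 at 37 °C. Oxidation started under air with 50 μL of 40 mM AAPH. Conjugated diene hydroperoxide formation followed as absorbance rise at 234 nm; control contains the same DMSO level. At least triplicate.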
# [9] = system: Radical scavenging activity; test: Antioxidant activity assessed as DPPH free radical scavenging activity at 100 uM after 60 mins by spectrophotometric analysis; type: functional
# Procedure, shortened: (§6)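 0.05 mM DPPH in absolute ethanol mixed with an equal volume of compound in DMSO (final 100 μM). Shaken and left 20 or 60 min, then absorbance read at 517 nm and percent activity calculated. Three replicates, averaged.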
# [10] = system: Human immunodeficiency virus 1; test: Antiviral activity against HIV1 3B infected in human CEM cells assessed as inhibition of virus-induced CEM giant cell formation at 0.32 to 100 uM after 4 days; type: functional, organism-based; details: CCRF-CEM; procedure, shortened: as §4
# Influenza B virus = test: Antiviral activity against Influenza B virus infected in MDCK cells assessed as inhibition of virus-induced cytopathic effect at 0.32 to 100 uM; type: functional, organism-based; procedure, shortened: as §3
# Influenza A virus [11] = test: Antiviral activity against Influenza A virus H1N1 infected in MDCK cells assessed as inhibition of virus-induced cytopathic effect at 0.32 to 100 uM; type: functional, organism-based; procedure, shortened: as §3
# Felid alphaherpesvirus 1 = test: Antiviral activity against Feline herpesvirus infected in feline CRFK cells assessed as inhibition of virus-induced cytopathic effect at 0.32 to 100 uM; type: functional, organism-based; procedure, shortened: as §2
# Punta Toro virus = test: Antiviral activity against Punta Toro virus infected in african green monkey Vero cells assessed as inhibition of virus-induced cytopathic effect at 0.32 to 100 uM; type: functional, organism-based; procedure, shortened: as §2
# [12] = system: Radical scavenging activity; test: Antioxidant activity assessed as DPPH free radical scavenging activity at 100 uM after 20 mins by spectrophotometric analysis; type: functional; procedure, shortened: as §6
# Vaccinia virus = test: Antiviral activity against Vaccinia virus infected in human lung fibroblast assessed as inhibition of virus-induced cytopathic effect at 0.32 to 100 uM; type: functional, organism-based; details: Orthopoxvirus vaccinia
# Glycine max = test: Inhibition of soybean LOX assessed as conversion of sodium linoleate to 13- hydroperoxylinoleic acid at 100 uM
# NCI-H460 = test: Cytostatic activity against human NCI-H460 cells after 72 hrs by MTT assay; type: functional, cell-based; details: NCI-H460, 72 h; procedure, shortened: as §5
# Coxsackievirus B4 [13] = test: Antiviral activity against Coxsackievirus B4 infected in african green monkey Vero cells assessed as inhibition of virus-induced cytopathic effect at 0.32 to 100 uM; type: functional, organism-based; procedure, shortened: as §2
# [14] = dose or concentration not given here
Compound,inhibition [1],inhibition [2],IC50 (L1210) [µM],inhibition (Human respirovirus 3),inhibition (Human alphaherpesvirus 1),inhibition (Influenza A virus [3]),inhibition (Human alphaherpesvirus 2),IC50 (HeLa) [µM],IC50 (CCRF-CEM) [µM],inhibition [4],IC50 (MCF7) [µM],inhibition [5],inhibition (Sindbis virus),inhibition (Coxsackievirus B4 [6]),IC50 (HCT-116) [µM],inhibition (Feline coronavirus),inhibition [7],Activity [9] [%],inhibition [10],inhibition (Influenza B virus),also measured
CC(C(=O)NNC(=O)NOCc1ccccc1)c1cccc(Cc2ccccc2)c1 (stereo unspecified),inactive,inactive,79,inactive,inactive,inactive,inactive,78,101,inactive,41,inactive,inactive,inactive,56,inactive,inactive,6,inactive,inactive,inhibition [8]: inactive; inhibition (Influenza A virus [11]): inactive; inhibition (Felid alphaherpesvirus 1): inactive; inhibition (Punta Toro virus): inactive; Activity [12]: 3%; inhibition (Vaccinia virus): inactive; inhibition (Glycine max): inactive; IC50 (NCI-H460): 82 µM; inhibition (Coxsackievirus B4 [13]): inactive
CC(C)Cc1ccc(C(C)C(=O)NNC(=O)NCC2CCCCC2)cc1 (stereo unspecified),inactive,inactive,44,inactive,inactive,inactive,inactive,142,26,inactive,13,inactive,inactive,inactive,21,inactive,inactive,6,inactive,inactive,"inhibition [8, 14]: 16%; inhibition (Influenza A virus [11]): inactive; inhibition (Felid alphaherpesvirus 1): inactive; inhibition (Punta Toro virus): inactive; Activity [12]: 3%; inhibition (Vaccinia virus): inactive; inhibition (Glycine max): 25%; IC50 (NCI-H460): 29 µM; inhibition (Coxsackievirus B4 [13]): inactive"
NNC(=O)NOCc1ccccc1,inactive,inactive,> 250,inactive,inactive,inactive,inactive,> 250,> 250,inactive,> 100,inactive,inactive,inactive,> 100,inactive,inactive,14,inactive,inactive,"inhibition [8, 14]: 36%; inhibition (Influenza A virus [11]): inactive; inhibition (Felid alphaherpesvirus 1): inactive; inhibition (Punta Toro virus): inactive; Activity [12]: 6%; inhibition (Vaccinia virus): inactive; inhibition (Glycine max): inactive; IC50 (NCI-H460): > 100 µM; inhibition (Coxsackievirus B4 [13]): inactive"
CC(C)Cc1ccc(C(C)C(=O)NNC(=O)NC2CCCC2)cc1 (stereo unspecified),inactive,inactive,103,inactive,inactive,inactive,inactive,80,74,inactive,18,inactive,inactive,inactive,32,inactive,inactive,7,inactive,inactive,"inhibition [8, 14]: 26%; inhibition (Influenza A virus [11]): inactive; inhibition (Felid alphaherpesvirus 1): inactive; inhibition (Punta Toro virus): inactive; Activity [12]: 4%; inhibition (Vaccinia virus): inactive; inhibition (Glycine max): inactive; IC50 (NCI-H460): 32 µM; inhibition (Coxsackievirus B4 [13]): inactive"
